Test results as given in the EternaBench riboswitch data.

Tested on: MS2 coat protein
Experiment: apparent Kd, MS2 coat protein; higher = weaker binding; RNA-MaP array; FMN 200 µM where present
Method in brief: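 Binding was read on Illumina sequencing-chip clusters where stalled E. coli RNA polymerase had transcribed each design. A titration of SNAP-549-labelled MS2 coat protein began at 0.7 or 1.5 nM and doubled to 3 µM, once without ligand and once with constant ligand, in 100 mM Tris-HCl pH 7.5, 80 mM KCl, 4 mM MgCl2, BSA, DTT, yeast tRNA and Tween-20. The apparent Kd is the median of filtered per-cluster binding-curve fits, based on green signal normalised to red-channel RNA signal and control-cluster median Fmax.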

[1] = designed as: ON switch for flavin mononucleotide, no ligand
[2] = ligand present: flavin mononucleotide, designed as: ON switch for flavin mononucleotide
[3] = ligand present: flavin mononucleotide, designed as: OFF switch for flavin mononucleotide
[4] = designed as: OFF switch for flavin mononucleotide, no ligand

Row | Sequence | apparent Kd [1] [nM] | apparent Kd [2] [nM] | apparent Kd [3] [nM] | apparent Kd [4] [nM]
1 | AGCUCGUACACAGGAUAUCCGUUGCUGCGCACUGGAGAAGGGUGACAUCCGCACAUGAGGAUCACCCAUGUACCGGGACAAUAU | 282 | 640 | – | –
2 | CGAAUGUAGACAGGAUAUCCUGGACAUGAGGAUCACCCAUGUGCAUAAAAUGGAGAAGGGUCACGGAGGCCCUGUGGGCAGGGU | 44.4 | 9.21 | – | –
3 | AGUAGUUUAACAUGAGGAUCACCCAUGUAUCUAUCUGUAACCUAGGAUAUGGACGUUGUAUUUAACCAGAAGGAGGAUCGUUUA | 28.5 | 17 | – | –
4 | AUACAUGAGGAUCACCCAUGUUACUGGGUCUAUAUAGAACGUAGAAGGAUGUUUAUACACAUAACAUAGGAUAUACAAUAUUGU | – | – | 30.9 | –
5 | AGCUAGGCAGGAUAUACGUAAAUGUCGAAAGACGUAUUGGGACAUGAGGAUCACCCAUGUAGAAGGGCCUAGCA | – | – | 165 | 31.6
6 | AGCUACGUUUCGUAGCAGCUAGGUGAGGAUAUCCACUCGACAUGAGGAUCACCCAUGUAAACAUGGGAGAAGGCGCCUAGAAAG | 84.9 | 10.6 | – | –
7 | CUGUAUGAUGUAGGAUAUACAAUAAUAUUGUUAGUAGAAGGACAUGAGGAUCACCCAUGUAAAUUAAUUUUAAUUAUUUUUGCG | – | – | 36.6 | 47.2
8 | UCCUAACAUGAGGAUCACCCAUGUCAGGAUAUGAUACUAUGUACUUCGGUACAUAGUAUCAGAAGGGACAUCCU | – | – | 16.6 | 15.3
9 | GUAAAGUGAGGAUAUGGUAAAGUAAGUAUGUAGUAAGUAAUCCAGAAGGCACAUGAGGAUCACCCAUGUAAAUG | – | – | 32.3 | 30
10 | GACACUAUGUUUGUCAGAUAGAGAGAGGAUAUGGCUCAUGAGACAUGAGGAUCACCCAUGUAUAAUCAGAAGGCUCGAGUAGGA | 12.5 | 9.56 | – | –
11 | GCGAGUAAAGCAGGAUAUCUAUUGUCUCUGUAACAUGAGGAUCACCCAUGUAGAGAAGGGCUUAGUCAUACAAUUCGAACUCGC | – | – | 7.32 | 7.86
12 | ACUAGAAGCGUGAAAUAUCACAUGAGGAUCACCCAUGUGACGCAGGAUAUAACAAAAUCAGAAGGUUAGAAGGGUGAGCACGCC | 26.8 | 20.2 | – | –
13 | UUAAUUAACAAGAAGGCAUACAUGAGGAUCACCCAUGUUCUACAUGGAUAAUGAGGAUAUUGCUAAUACAUGAGGAUCACCCAU | – | – | 50.8 | 53.6
14 | AAUAUAAUAAGAGCUGGAAAUAAAACAUGAGGAUCACCCAUGUAGGAUAUCAGCACGAUAAGUGCUGAGAAGGACAACCAGCUC | – | – | 15.1 | 14
15 | ACAUGAGGAUCACCCAUGUUCACAUAGGAUAUUGAUUUUAUUGGUUUUAGAAUAGUAAUUAAACUCAAGAAGGAUGCCAGUUGU | 10.7 | 8.78 | – | –
16 | UCUGGGUCUGUGAGGAUAUUGGGUCUGAAAGGGCUCGAGAAGGCACAUGAGGAUCACCCAUGUAAGGGCUCGGG | – | – | 21.6 | 27.6
17 | AAGUGUGCCUAGGAUAUGUUCGGCCAAGGUCAUACAGAAGGAGGCACAUGAGGAUCACCCAUGUAGUGUCCUAC | – | – | 43.1 | 73.2
18 | AGCUACGUUUCGUAGCAGUGUCAUCGAGAAGGCCUCAUUACAUGAGGAUCACCCAUGUGGACAUGGGAGGAUAUCGAUGAUACA | 487 | 212 | – | –
19 | CAGUACUGAGGAUAUACAUGAGGAUCACCCAUGUGUUCCUUGUAGGAUAUGCGCAAAAGUAGAAGCCAGAAGGAGAUGUGCCUA | – | – | 7.31 | 6.95
20 | GGAUGACAUAGUCAUCUUUAACGAACAUGAGGAUCACCCAUGUAGGAUAUGCUACUCAACGAGUAGCAGAAGGACAUGUGUCUU | – | – | 127 | 25.9
21 | GUUUUCGCAUGAGGAUAUGCUCGCAAUUCAAGAGCAGAAGGUAUGUCUAUAGACAUGAGGAUCACCCAUGUAUUUAUCAUUGAA | 218 | 58.7 | – | –
22 | GUAGCAUUGUGAGGAUAUCCAUAUCCGAAAGGGACAUGAGGAUCACCCAUGUCGCGAAAGCGGUGGGAGAAGGCACUAUGCUAC | 4.31 | 4.03 | – | –
23 | AAAAAACAUGAGGAUCACCCAUGUCAAAAGACGUGAGGAUAUGUACAGACUUCGGUCUGUACAGAAGGCACGAAAA | 25.4 | 21.2 | – | –
24 | CCGGCUGCUGUGAGGAUAUGCCUGUGGGUGCGUGGGUAGAAGGCACAUGAGGAUCACCCAUGUCCUGCGGCUCC | – | – | 311 | 877
25 | UGUCAUUUACAGAAGGGUAGUUGGGUUUUACAUGAGGAUCACCCAUGUUUUACAGGAUAUGUGUUUUGUUAAUAUUAAAGUUCA | – | – | 113 | 72.9
26 | CAUGAUCAUGUAGGAUAUAUACUGGAAUACAGUAUAGAAGGACAUGAGGAUCACCCAUGUUAUGUGCCUCCAAGUGAGAUCAUG | – | – | 28.3 | 20.1
27 | AAUAAUAAGGAGGAUAUCGUAUCGGAAACGAUACGAGAAGGCUUAACAUGAGGAUCACCCAUGUUCCUCAAUAA | – | – | 74.8 | 31
28 | CCUUGUAGCGGAGGAUAUGGGCCUCACUCAGUCAAAGAGUGAGAAACAUGAGGAUCACCCAUGUCCCAGAAGGCCGCUGCUUGG | 17.8 | 12.8 | – | –

Row | Sequence | apparent Kd [1] [nM] | apparent Kd [2] [nM] | apparent Kd [3] [nM] | apparent Kd [4] [nM]
29 | GGGCCCGGAGGAUAUACAUGAGGAUCACCCAUGUACUCGGGCUCUAUUGGGCUCGGGUGUAGAAGGCCGGGCCC | – | – | 14.1 | 13.7
30 | GUGUAGUCAGGAUAUACAUAGGAAGAUAAUAUAAUAUAAGUACAUGAGGAUCACCCAUGUAGAAGGGACAGUGU | – | – | 53.8 | 38.5
31 | CACCGUUACGUAGGAUAUAGUACAUGAGGAUCACCCAUGUAAUAAAUGAGAAUUUCGGAUGUAUGCUAGAAGGACGAAAUCGGC | – | – | 49.1 | 53
32 | UUUUUGUCAGGAUAUGACUAGAUGCACGUUAGUGCAUCUACUUAGAAGGGACAUGAGGAUCACCCAUGUAUUCC | – | – | 24.3 | 29.8
33 | AUCAGUCCGUAGAAGGGUGACAUGAGGAUCACCCAUGUGCCGUGUGCAUUUAUGCCUCCACGGCCACAGGAUAUACGGAGUCGA | 89 | 22.6 | – | –
34 | GGUCCAUCAUGAGGAUAUGGCACCUUAUUGGUGCCAGAAGGCAUGUCUAUAGACAUGAGGAUCACCCAUGUAAUAAAAUGGACC | 571 | 61.5 | – | –
35 | CACUGCAAUGUAGGAUAUCGACUGGAAUACAGUCGAGAAGGACAUGAGGAUCACCCAUGUAAUCCUAAUAAUAAAUAAGCAGUG | – | – | 18.4 | 12.4
36 | UGUUGGAGCAGAGGAUAUACAUGAGGAUCACCCAUGUAAUAAAGUGAAGCCUGGAAACAGGCAAUGUAGAAGGCUGCUCCGACA | – | – | 73.6 | 10.1
37 | GGAGGACAUGAGGAUCACCCAUGUGGAUGAUCGCUAGGAUAUGCGUGCGGGAGGAGUGGUGCAGAAGGAGUGGGAU | 350 | 272 | – | –
38 | AUAGGAUUGCGAGGAUAUUAGCGCGGGCCUUCAGACUUACGAAAUGACAUGAGGAUCACCCAUGUUAAGAAGGCGCAUCAAAUG | – | – | 58.3 | 6.58
39 | UCAUUGUCAGGAUAUCUUAAUAACGGUUCACUGUUUUAUUUGGAGAAGGGACAUGAGGAUCACCCAUGUUCCUG | – | – | 20.8 | 18.3
40 | ACUAGUUGGUAAGGAUAUCCUACACUAUUCUGACCCGUGCAAGCUACAUGAGGAUCACCCAUGUGGGAGAAGGUGCGUCAACGU | – | – | 10.6 | 11
41 | CCAUCAGCGGGCGUAUCGGUUGGACAUGAGGAUCACCCAUGUAGAAGGACAGGAGUAUUUCGGCUGUAGGAUAUACAUUUGGUG | – | – | 52.7 | 22.5
42 | UUAAUUUUAUGAUAUUAUGACAUUAGAAGGCUGUACAUGUUGAUACAUGAGGAUCACCCAUGUAUAGAGGAUAUAGACAAUUUU | – | – | 63.9 | 32.4
43 | GAGACGUCAGGAUAUCUGAUGUCUAACUUCGGUUAGACAUCAGAGAAGGGACAUGAGGAUCACCCAUGUCUCAA | – | – | 12.1 | 16.9
44 | UUUUUACAUGAGGAUCACCCAUGUCAGGAUAUGUUUAUAUUUUAUUAUUUUAUUUUUUACAGAAGGGACUAUUA | – | – | 66.6 | 136
45 | UGUCGGAGCAGAGGAUAUUACAUGAGGAUCACCCAUGUAUGAACCAAUAGCCGGAAACAGCAAUGUAAGAAGGCUGCUCCGACA | – | – | 6.88 | 4.64
46 | GGGUACAUCGGAGGAUAUCAUGCAAAUACAUGAGGAUCACCCAUGUCGAUGGAGACAUCGGAGAUUGAGAAGGCCGAUGUACCG | 21.9 | 5.5 | – | –
47 | CUGAGCUGAGGAUAUACAUGAGGAUCACCCAUGUUUUGUAGUUAGUGAAGAAGUAGUUGUAGAAGGCAGUUCGG | – | – | 255 | 51.3
48 | UUCUACAAGUAAGGAUAUCGGCUAUAGUUAACUCGAGAAGGUACAUGAGGAUCACCCAUGUAGUAGAUACAGACUACUGGCUUG | – | – | 13.3 | 10.9
49 | AACAUGUGAGGAUAUGUCACAUGGCUCUUCGGAGCAAGAUGACAGAAGGCACAUGAGGAUCACCCAUGUGCAUC | – | – | 22.6 | 13.8
50 | CACUGCAAUGUAGGAUAUCGACUGGAAUACAGUCGAGAAGGACAUGAGGAUCACCCAUGUCAUCCUAAUAAUAAAUAAGCAGUG | – | – | 19.5 | 14.4
51 | UGAACUAUGUAGAAGGCCCACAUUAAUAUGUAGGGAGGAUAUACAUGAGGAUCACCCAUGUGAAGAGCAAGAGGGUUUAACAGA | – | – | 143 | 112
52 | GAGGCGCUAGCAGGAUAUGUACAUGAGGAUCACCCAUGUAAAUCUUUUUCUGGUGAAGCGCAAGUAUAGAAGGGCUAACGCUGG | – | – | 18.8 | 9.07
53 | UGUAUGGACAGAGGAUAUACCGAUAGGAGAUACUAUCGACUAGUCCUCACAUGAGGAUCACCCAUGUAGAAGGCUGUCCAUACU | – | – | 179 | 25.2
54 | GAAAAGAAAGGAUAUACAGGGAAAUGAACCGCACGUAAACCACAUGAGGAUCACCCAUGUAGAAGGUUCAGUGC | – | – | 14.4 | 10.7
55 | CCUUUGCUAUAUACAUGAGGAUCACCCAUGUCCACUGACAGACAGGAUAUCCUUAGAAACUAGCAGGAGAAGGGUCAGUCAUAC | 263 | 328 | – | –
